Assay results: ChEMBL document CHEMBL3045825, “Synthesis, fungicidal activity, and structure-activity relationship of 2-oxo- and 2-hydroxycycloalkylsulfonamides” (J Agric Food Chem, 2010)
≈ marks a conversion by molar mass, not a printed value.

Key:
Botrytis cinerea [1] = experiment: Fungicidal activity against Botryotinia fuckeliana grown on compound pre-treated cucumber leaves assessed as control efficiency against gray mold disease on leaves at 31.25 ug/mL; format: functional
Method in brief: (§1)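 Cucumber leaves sprayed with formulation diluted in water (500, 125, 31.25 μg/mL), air-dried, then upper surface inoculated with 6 mm plugs of B. cinerea Pers. maintained on PDA. Disease spot diameter measured; control efficiency from inhibition-rate equation. Procedure repeated 3 times, 9 replicates; procymidone and pyrimethanil (95%) positive controls.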

Botrytis cinerea [2] = experiment: Fungicidal activity against Botryotinia fuckeliana grown on compound pre-treated cucumber leaves assessed as control efficiency against gray mold disease on leaves at 125 ug/mL; format: functional; method in brief: as §1
Botrytis cinerea [3] = experiment: Fungicidal activity against Botryotinia fuckeliana assessed as inhibition spore germination; format: functional, organism-based
Method in brief: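 Conidial germination on microscope slides: B. cinerea conidia about 2×10⁵ spores/mL in 0.05% Tween 80; acetone stock (5000 μg/mL) diluted in suspension to final 200, 50, 12.5, 3.12, 0.78 μg/mL. 30 μL on concave slide, humid chamber 23 °C, 100% RH, 8 h; germinated conidia counted in five fields. Three replicates; procymidone positive control.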

Botrytis cinerea [4] = experiment: Fungicidal activity against Botryotinia fuckeliana assessed as inhibition of mycelial growth; format: functional, organism-based
Botrytis cinerea [5] = experiment: Fungicidal activity against Botryotinia fuckeliana grown on compound pre-treated cucumber leaves assessed as control efficiency against gray mold disease on leaves at 500 ug/mL; format: functional; method in brief: as §1
Botrytis cinerea [6] = experiment: Potency index, ratio of EC80 for procymidone to EC80 for test compound against Botryotinia fuckeliana assessed as inhibition of mycelial growth; format: functional

Structure (SMILES)	Efficacy (Botrytis cinerea [1]) [%]	Efficacy (Botrytis cinerea [2]) [%]	EC50 (Botrytis cinerea [3]) [µg/mL]	EC80 (Botrytis cinerea [3]) [µg/mL]	EC50 (Botrytis cinerea [4]) [µg/mL]	EC80 (Botrytis cinerea [4]) [µg/mL]	Efficacy (Botrytis cinerea [5]) [%]	Ratio (Botrytis cinerea [6])
O=S(=O)(Nc1ccc(Cl)cc1C(F)(F)F)C1CCCC1O (configuration not stated)	62.44	68.9	5.29 (≈ 15.4 µM)	43 (≈ 125 µM)	36.4 (≈ 106 µM)	64.4 (≈ 187 µM)	81.12	
COc1ccc(OC)c(NS(=O)(=O)C2CCCCC2O)c1 (configuration not stated)					22.3 (≈ 70.7 µM)	181 (≈ 575 µM)		
O=S(=O)(Nc1ccccc1F)C1CCCCC1O (configuration not stated)					24 (≈ 87.8 µM)	84.2 (≈ 308 µM)		
O=C1CCCCCC1S(=O)(=O)Nc1ccc(Cl)cc1C(F)(F)F (configuration not stated)	11.97	21.95	18.1 (≈ 48.9 µM)	388 (≈ 1050 µM)	0.8 (≈ 2.16 µM)	3.7 (≈ 10 µM)	49.53	
O=C1CCCCC1S(=O)(=O)Nc1ccc(Cl)cc1C(F)(F)F (configuration not stated)	16.08	20.78	4.21 (≈ 11.8 µM)	124 (≈ 349 µM)	2.16 (≈ 6.07 µM)	5.2 (≈ 14.6 µM)	28.99	
O=S(=O)(Nc1ccc(Cl)cc1C(F)(F)F)C1CCCCC1O (configuration not stated)	53.05	72.42	40.1 (≈ 112 µM)	260 (≈ 727 µM)	3.37 (≈ 9.42 µM)	14.3 (≈ 39.9 µM)	93.54	
Cc1cc(F)ccc1NS(=O)(=O)C1CCCCC1O (configuration not stated)					34.1 (≈ 119 µM)	310 (≈ 1080 µM)		
O=S(=O)(Nc1cc(C(F)(F)F)cc(C(F)(F)F)c1)C1CCCCC1O (configuration not stated)					4.44 (≈ 11.3 µM)	14.6 (≈ 37.4 µM)		
O=C1CCCCCCCCCCC1S(=O)(=O)Nc1ccc(Cl)cc1C(F)(F)F (configuration not stated)	82.98	95.6	3.24 (≈ 7.36 µM)	115 (≈ 260 µM)	1.94 (≈ 4.41 µM)	39.8 (≈ 90.5 µM)	97.07	
O=S(=O)(Nc1ccc(Cl)cc1C(F)(F)F)C1CCCCCC1O (configuration not stated)	74.77	92.67	77 (≈ 207 µM)	> 1000	0.85 (≈ 2.29 µM)	5.27 (≈ 14.2 µM)	95.01	
Cc1ccc(NS(=O)(=O)C2CCCCC2O)c(C)c1 (configuration not stated)					21.5 (≈ 75.8 µM)	332 (≈ 1170 µM)		
O=S(=O)(Nc1ccc(Cl)cc1Cl)C1CCCCC1O (configuration not stated)					53.2 (≈ 164 µM)	518 (≈ 1600 µM)		
O=S(=O)(Nc1ccccc1)C1CCCCC1O (configuration not stated)					22.9 (≈ 89.7 µM)	443 (≈ 1740 µM)		
CCc1cccc(C)c1NS(=O)(=O)C1CCCCC1O (configuration not stated)					105 (≈ 352 µM)	> 10000		
O=S(=O)(Nc1ccc(Cl)cc1)C1CCCCC1O (configuration not stated)					7.38 (≈ 25.5 µM)	86.5 (≈ 298 µM)		
O=C1CCCC1S(=O)(=O)Nc1ccc(Cl)cc1C(F)(F)F (configuration not stated)	60.68	72.42	4.21 (≈ 12.3 µM)	227 (≈ 663 µM)	2.5 (≈ 7.32 µM)	15.1 (≈ 44.1 µM)	74.77	
O=S(=O)(Nc1ccccc1Br)C1CCCCC1O (configuration not stated)					11 (≈ 32.9 µM)	250 (≈ 749 µM)		
O=S(=O)(Nc1ccc(C(F)(F)F)cc1)C1CCCCC1O (configuration not stated)					8.79 (≈ 27.2 µM)	65.9 (≈ 204 µM)		
Cc1ccc(NS(=O)(=O)C2CCCCC2O)cc1 (configuration not stated)					18 (≈ 66.9 µM)	65.4 (≈ 243 µM)		
CC12CC1(C)C(=O)N(c1cc(Cl)cc(Cl)c1)C2=O (configuration not stated) [PROCYMIDONE]	61.27	73.59			0.99 (≈ 3.48 µM)	2.96 (≈ 10.4 µM)	91.78	
O=S(=O)(Nc1ccc(Cl)c(Cl)c1)C1CCCCC1O (configuration not stated)					7.8 (≈ 24.1 µM)	25.5 (≈ 78.6 µM)		
O=S(=O)(Nc1ccc(Cl)cc1C(F)(F)F)C1CCCCCCC1O (configuration not stated)	91.49	93.55	23.6 (≈ 61.2 µM)	693 (≈ 1800 µM)	1.09 (≈ 2.83 µM)	2.5 (≈ 6.48 µM)	94.42	1.18
Cc1cc(C)nc(Nc2ccccc2)n1 [PYRIMETHANIL]	76.53	82.98					100	
O=C1CCCCCCC1S(=O)(=O)Nc1ccc(Cl)cc1C(F)(F)F (configuration not stated)	64.79	67.14	19 (≈ 49.4 µM)	549 (≈ 1430 µM)	1.22 (≈ 3.18 µM)	2.88 (≈ 7.5 µM)	67.72	1.03
O=S(=O)(Nc1ccccc1Cl)C1CCCCC1O (configuration not stated)					75.6 (≈ 261 µM)	> 10000		
O=S(=O)(Nc1ccc(Br)cc1)C1CCCCC1O (configuration not stated)					7.07 (≈ 21.2 µM)	21.4 (≈ 64 µM)		
O=S(=O)(Nc1cc(C(F)(F)F)ccc1C(F)(F)F)C1CCCCC1O (configuration not stated)					2.53 (≈ 6.47 µM)	16 (≈ 40.9 µM)		
O=S(=O)(Nc1ccc(Cl)cc1C(F)(F)F)C1CCCCCCCCCCC1O (configuration not stated)	8.45	15.49	420 (≈ 950 µM)	> 1000	5.72 (≈ 12.9 µM)	49.4 (≈ 112 µM)	26.06	
